Bioassay records deposited in PubChem BioAssay by several laboratories.
The list is not random: actives were taken first. Their share in the collection is about 1.8%.
STAT3 act = increases IL-6 driven STAT3 reporter signal | U3A cells, IL-6 STAT3-luciferase reporter, luminescence; 100% = signal with IL-6 EC80 alone | activation (% of control), % at 5.6 µM | 190,000 compounds, 0.91% hits;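 active means activation above the screen-wide mean of compound activation plus 3 SD, cut at about 130% in these data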
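system = STAT3-luciferase reporter U3A cells | reagent = IL-6 stimulus at 33 ng/mL final | timing = 1 h compound pre-exposure, 6 h IL-6 stimulation, 37 °C | measured by = luminescence | evaluation = % activation versus median of IL-6-stimulated wells | control set = IL-6-only wells as 100% reference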
TRAIL sens C8 = caspase-8 TRAIL sensitization | NB7+C8 cells + TRAIL, ATPlite viability luminescence | 360,000 compounds, 1% hits | inhibition (viability loss, TRAIL sensitization), % at 10 µM;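 active means compounds causing at least 50% loss of cell viability in the single-dose screen, relative to plate controls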
STAT3 blocker = inhibitors of IL-6 induced STAT3 signaling | U3A cells, IL-6 STAT3-luciferase reporter, luminescence; host cell line lacks STAT1 | inhibition, % at 5.5 µM | 190,000 compounds, 0.89% hits;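 active means inhibition above the mean inhibition across all screened compounds plus 3 SD, cut at about 44% in these data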
PPC-1+TRAIL kill = PPC-1 cancer cell killing with TRAIL present. cell killing (% activity), % at 4 µM or 5 µM. PPC-1 cells + TRAIL, ATPLite viability luminescence. 220,000 compounds, 0.41% hits. AID 1443;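 active means cell killing above 50% in the first pass at 4 µM, then a duplicate retest at 5 µM averaging 50% or more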
STAT1 blocker = inhibitors of IFN-gamma induced STAT1 signaling; NIH 3T3 STAT1-luciferase reporter, luminescence; inhibition, % at 5.5 µM; 200,000 compounds, 0.35% hits;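 active means inhibition above a set limit, the mean inhibition across all tested compounds plus 3 SD, cut at about 34% in these data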
Numbers stand for hits; n = inactive; x = not tested or not shown.

SMILES	STAT3 act	TRAIL sens C8	STAT3 blocker	PPC-1+TRAIL kill	STAT1 blocker
COc1cccc(C(=O)NNS(=O)(=O)c2ccccc2)c1	x	n	x	x	x
Cc1ccc2sc(N(CCCN(C)C)C(=O)c3ccc(S(=O)(=O)N(C)C)cc3)nc2c1C	n	n	n	n	n
O=C(N/N=C/c1cccc(O)c1)c1ccc2c(c1)OCCO2	x	89	x	x	x
COc1cc2c(cc1OC)C(c1ccccc1)N(C(=O)CCl)CC2 (stereo not given)	n	86	n	n	n
O=C(N/N=C/c1cc([N+](=O)[O-])ccc1O)c1ccc2c(c1)OCCO2	n	52	n	n	n
C=C(C)CCOC(=O)C(CC(=O)O)NCc1ccco1 (stereo not given)	x	n	x	n	x
Cc1ccnc(NC(=S)NC(=O)c2cccs2)c1	n	89	n	61	n
COc1cc(C2c3c(c(C)c(C)oc3=O)Oc3c(C)c(C)oc(=O)c32)ccc1OS(=O)(=O)c1ccc(C)cc1	x	n	x	x	x
CCCCCCCCCc1conc1C(=O)/C=C/c1oc2c(c1C)CCC(C)C2 (stereo not given)	x	n	x	x	x
O=C(CN1CCN(CC(=O)c2ccccc2)CC1)c1ccccc1	x	n	x	x	x
CC(=C/c1ccccc1)/C=N/NC(=O)c1cccs1	x	58	x	n	x
CC[C@H]1C=C[C@@H](C(C(=O)OC)C(=O)OC)CN1C(C)=O	x	n	x	x	x
Cc1cccc(C)c1OCC(=O)N/N=C/c1cccnc1	x	n	x	x	x
O=C1c2ccccc2C(=O)N1CCOc1ccccc1	138	n	n	x	n
COc1cc(NC(=O)c2c(F)c(F)c(F)c(F)c2F)c(OC)cc1Cl	n	76	n	n	n
CCN(CC)S(=O)(=O)c1cccc(NC(=O)Nc2cccc(C(F)(F)F)c2)c1	n	65	n	n	n
Nc1cc2sc(-c3ccc(C(=O)O)cc3)nc2cc1Cl	n	57	n	51	n
CC(=O)N1CCOc2ccc(S(=O)(=O)NCc3ccc(F)cc3)cc21	x	n	x	x	x
CCc1ccc(C2=NNC(=Nc3cccc(S(=O)(=O)N(C)C)c3)SC2)cc1	n	71	n	n	n
CCN(CC)C(=O)CSc1nc2ccc(NC(=O)CSc3nnc(COc4ccccc4C)n3C)cc2s1	n	n	n	n	n
CCN(CC)c1ccc(C(=C2C=CC(=[N+](CC)CC)C=C2)c2ccccc2)cc1	x	89	x	x	x
CC(O)CC(=O)OC[C@]12CC[C@H]3[C@@](C)(CC[C@H]4C(C)(C)CCC[C@]34C)[C@@H]1CC(C1=CC(=O)OC1O)O2 (stereo not given in full)	x	86	x	x	x
CN1/C(=C\C(=O)C[n+]2cccc(C(N)=O)c2)C(C)(C)c2ccccc21	n	n	n	n	n
CC(=NNc1ccc2ccccc2n1)c1ccccc1O	x	77	x	x	x
O=C(NNC(=O)c1cc2ccccc2o1)c1ccc(F)cc1	x	n	x	x	x
SMILES	STAT3 act	TRAIL sens C8	STAT3 blocker	PPC-1+TRAIL kill	STAT1 blocker
c1ccc2c(-c3csc(-c4ccncc4)n3)c[nH]c2c1	144	n	n	x	n
COC(=O)c1cccc(NC(=O)c2cccc(-n3cnnn3)c2)c1	x	n	x	x	x
CCC(C)c1ccc(O)c(NC(=S)NC(=O)c2cccs2)c1 (stereo not given)	x	58	x	x	x
Cc1ccc(/C(N)=N/OC(=O)c2ccc(Cl)cc2Cl)cc1	n	67	n	57	n
O=C(Nc1cccc(Cl)c1)Nc1ccccc1C(=O)O	x	n	x	n	x
Cc1cc2nc(-c3ccc[nH]c3=O)[nH]c2cc1C	x	90	x	x	x
COC(=O)c1sccc1NC(=O)c1ccc(C)cc1	x	n	x	x	x
COc1ccc(NC(=O)c2ccc(C)cc2)cc1	x	68	x	x	x
CCCCNC(=O)C1(C)CCCCN1C(=O)c1cccc(OC(F)(F)F)c1 (stereo not given)	x	n	x	x	x
CCOC(=O)C1CCCN(C(=O)Cn2cnc3sc(C)c(S(=O)(=O)N4CCOCC4)c3c2=O)C1 (stereo not given)	x	n	x	x	x
Cc1cc(Br)ccc1OCCCCNCCO	n	52.7	n	n	n
Nc1cc(-c2cccc(Br)c2)nn1Cc1ccccc1	n	n	n	n	n
Oc1ccccc1C=Nc1ccccc1-c1nc2ccccc2[nH]1	n	52.5	n	n	n
COc1ccc(C(=O)OCC(=O)Nc2sccc2C(N)=O)cc1OC	x	n	x	n	x
O=C(c1ccccc1)N1CCC2(CC1)NCCc1[nH]cnc12	x	n	x	x	x
COc1ccc(C)cc1NC(=O)CN(Cc1nnc(-c2ccc(Cl)cc2)o1)C1CCCC1	n	85	n	n	n
O=C(Nc1ccc(-c2cn3ccccc3n2)cc1)c1ccco1	n	71	n	73	n
CCCN1C(=O)/C(=C/c2ccc(C)s2)SC1=Nc1ccc(OC)cc1	n	n	n	n	n
O=C(C(O)c1ccc(Br)cc1)N1CCC(Nc2ccc3[nH]ncc3c2)CC1 (stereo not given)	x	n	x	x	x
COc1ccc(-c2cn3ccccc3n2)cc1[N+](=O)[O-]	n	61.4	n	n	n
O=C1C(=O)c2ccccc2C(O)=C1c1ccccc1F	x	n	x	n	x
COc1cc(C(=O)NCc2cn3cccc(C)c3n2)cc(OC)c1OC	n	n	n	n	n
Cc1nn(C(=O)c2cc3sccc3[nH]2)c(C)c1C	143	n	n	n	n
O=C(N=Nc1c(O)[nH]c2ccccc12)c1cccs1	n	62	n	n	n
COc1cc(C(=O)Oc2ccccc2/C=N/NC(=O)c2ccc(C)cc2)cc(OC)c1OC	n	50	n	n	n
SMILES	STAT3 act	TRAIL sens C8	STAT3 blocker	PPC-1+TRAIL kill	STAT1 blocker
Cc1cccc(N2CCN(C(=O)CNC(=O)c3cccc([N+](=O)[O-])c3)CC2)c1C	x	n	x	x	x
CCCCCCCCCCCCCCCC[n+]1ccc(C(N)=O)cc1	n	71	n	n	n
CCS(=O)(=O)c1ncc(Cl)c(C(=O)Nc2ccc(S(=O)(=O)N3CCC(C)CC3)cc2)n1	x	94	x	x	x
CN1N=C(N)c2cn(C3OC(COP(=O)(O)O)C(O)C3O)c3ncnc1c23 (stereo not given)	x	n	x	x	x
CN(C)S(=O)(=O)c1ccc(N2CCN(S(=O)(=O)c3ccc(F)cc3)CC2)c(Cl)c1	n	53	n	n	n
COc1cc(/C=C/c2cc(C(=O)O)c3ccccc3n2)cc(OC)c1O	n	n	n	n	n
O=C(Nc1ccc2ccccc2c1)c1ccccc1O	x	72.0	x	x	x
O=C(CCOc1ccccc1)N1CCCC(Nc2ccccc2)C1 (stereo not given)	x	n	x	x	x
CCCn1c(Nc2nc3ccccc3n2C)nc2ccccc21	n	53	n	n	n
COc1cc(C2Nc3ccccc3C(=O)N2c2ccccc2)ccc1O (stereo not given)	133	n	n	n	n
CCc1ccc(/C=N/Nc2ncnc3nc[nH]c23)cc1	x	60	x	n	x
Cc1cccc(NS(=O)(=O)c2ccc3c(c2)Cc2cc(S(=O)(=O)Nc4cccc(C)c4C)ccc2-3)c1C	n	60	n	n	n
Cc1cccc(N2CCN(C(=S)Nc3ccc4nc(N5CCN(C)CC5)cc(C)c4c3)CC2C)c1 (stereo not given)	n	67	n	n	n
CCCCn1c(N)c(N(CC(C)C)C(=O)C2CCN(S(=O)(=O)c3ccc(Cl)cc3)CC2)c(=O)[nH]c1=O	x	n	x	x	x
C/C(=N\Nc1nc2ccccc2nc1C)c1ccccc1O	x	n	x	n	x
Cc1ccc(O)c(-c2cc(-c3cccc(F)c3)n[nH]2)c1	n	n	n	n	n
Cc1nc(C)c(C(=O)O)c(-c2cccs2)c1C(=O)O	x	n	x	n	x
CC(=O)Nc1ccc(NC(=O)c2nc(S(=O)(=O)Cc3cccc(C)c3)ncc2Cl)cc1	x	90	x	x	x
COc1ccc(/C=N/Nc2nc3ccccc3o2)cc1O	n	n	n	n	n
O=S1(=O)C[C@@H](N2CCC[C@@H]2CO)[C@H](COCc2ccccc2)N1	x	n	x	x	x
